Here are results for three compounds from ChEMBL document CHEMBL1124558, “Differential effects of a series of hydroxamic acid derivatives on 5-lipoxygenase and cyclooxygenase from neutrophils and 12-lipoxygenase from platelets and their in vivo effects on inflammation and anaphylaxis” (J Med Chem, 1989).

Test [1] has as its target T1, Polyunsaturated fatty acid 5-lipoxygenase (Homo sapiens, UniProt P09917).
T1 sequence (P09917 whole entry): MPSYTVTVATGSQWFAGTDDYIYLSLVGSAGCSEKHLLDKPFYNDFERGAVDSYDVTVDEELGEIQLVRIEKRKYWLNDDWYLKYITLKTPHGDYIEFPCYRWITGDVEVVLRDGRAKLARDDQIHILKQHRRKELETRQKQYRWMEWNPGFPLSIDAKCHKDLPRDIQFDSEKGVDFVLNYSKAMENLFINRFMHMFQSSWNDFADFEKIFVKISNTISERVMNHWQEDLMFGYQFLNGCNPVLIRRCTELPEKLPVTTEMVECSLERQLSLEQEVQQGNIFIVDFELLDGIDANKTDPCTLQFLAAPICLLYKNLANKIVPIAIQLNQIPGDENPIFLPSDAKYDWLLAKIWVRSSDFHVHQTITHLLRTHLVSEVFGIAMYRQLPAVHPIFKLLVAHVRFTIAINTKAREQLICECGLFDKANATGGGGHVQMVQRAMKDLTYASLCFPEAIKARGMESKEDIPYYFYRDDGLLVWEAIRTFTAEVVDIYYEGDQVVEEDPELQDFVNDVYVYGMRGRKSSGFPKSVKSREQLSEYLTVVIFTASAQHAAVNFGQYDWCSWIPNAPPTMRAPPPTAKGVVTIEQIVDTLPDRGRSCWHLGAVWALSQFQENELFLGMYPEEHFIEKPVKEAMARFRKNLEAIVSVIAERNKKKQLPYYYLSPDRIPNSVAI
The experiment in a line: In vitro inhibition of polymorphonuclear leukocyte derived human 5-lipoxygenase. A digest of the protocol:
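PMNs from venous blood of healthy volunteers, isolated by dextran sedimentation and Percoll gradient (>90% pure) and held in Ca/Mg PBS with 1 mg/mL glucose and 1 μM indomethacin. Challenged with calcium ionophore and [14C]arachidonic acid for 3 min. 5-HETE measured by TLC and scintillation counting; IC50 read graphically.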

Test [2] has as its target T2, Polyunsaturated fatty acid 5-lipoxygenase (Rattus norvegicus, UniProt P12527).
T2 sequence (P12527 whole entry): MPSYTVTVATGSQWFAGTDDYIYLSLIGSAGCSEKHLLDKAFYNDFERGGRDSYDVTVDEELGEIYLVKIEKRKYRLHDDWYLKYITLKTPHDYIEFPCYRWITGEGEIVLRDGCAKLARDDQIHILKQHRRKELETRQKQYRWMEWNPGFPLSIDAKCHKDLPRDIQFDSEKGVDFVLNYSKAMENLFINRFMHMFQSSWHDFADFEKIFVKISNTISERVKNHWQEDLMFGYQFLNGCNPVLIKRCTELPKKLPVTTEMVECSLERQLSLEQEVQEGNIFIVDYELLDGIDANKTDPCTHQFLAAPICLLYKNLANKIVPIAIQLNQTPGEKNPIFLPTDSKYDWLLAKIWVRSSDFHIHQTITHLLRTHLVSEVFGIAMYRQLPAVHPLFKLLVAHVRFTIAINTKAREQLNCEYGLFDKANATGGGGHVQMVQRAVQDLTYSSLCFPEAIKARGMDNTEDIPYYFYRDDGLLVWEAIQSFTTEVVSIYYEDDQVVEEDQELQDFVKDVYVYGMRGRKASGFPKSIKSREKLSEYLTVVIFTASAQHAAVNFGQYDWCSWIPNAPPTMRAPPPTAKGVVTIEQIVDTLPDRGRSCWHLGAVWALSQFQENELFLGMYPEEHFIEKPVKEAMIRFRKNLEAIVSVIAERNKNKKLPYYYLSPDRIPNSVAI
In words: In vitro inhibition of rat polymorphonuclear leukocyte 5-lipoxygenase. A digest of the protocol: (§1)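 Intact glycogen-elicited peritoneal PMNs pooled from 4–5 Sprague-Dawley rats (250 g), preincubated 5 min at 30 °C with compound in DMSO (≤0.1% final) plus 1 μM indomethacin. Challenge with [14C]arachidonic acid (4 μM) and A23187 (0.8 μM) for 3 min. Extraction, TLC, 5-HETE by scintillation counting.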

The target of test [3] is T3, Cysteinyl leukotriene receptor 1 (Cavia porcellus, UniProt Q2NNR5).
T3 sequence (Q2NNR5 whole entry): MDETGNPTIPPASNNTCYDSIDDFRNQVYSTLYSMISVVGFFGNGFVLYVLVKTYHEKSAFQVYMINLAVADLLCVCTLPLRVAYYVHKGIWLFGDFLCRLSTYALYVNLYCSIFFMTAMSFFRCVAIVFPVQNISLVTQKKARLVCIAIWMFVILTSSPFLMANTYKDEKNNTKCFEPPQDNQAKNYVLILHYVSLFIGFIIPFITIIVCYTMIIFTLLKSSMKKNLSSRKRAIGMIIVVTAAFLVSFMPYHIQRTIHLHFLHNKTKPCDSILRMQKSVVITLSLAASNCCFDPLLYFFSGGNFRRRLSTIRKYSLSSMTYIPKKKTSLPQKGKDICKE
The experiment in a line: Activity to bind against [3H]LTD4 radioligand in guinea pig.

Test [4] relates to Cavia porcellus. The experiment in a line: In vivo inhibitory activity against guinea pig systemic anaphylaxis when administered a compound dose (60 mg/kg) perorally. It counts as functional. The conditions noted are these: po. The procedure, abridged:
(§2)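 Male Hartley guinea pigs sensitised ip with ovalbumin (2.7 mg/kg) plus LPS adjuvant, then challenged 2 weeks later with 1% ovalbumin aerosol for 30 s. Pretreated with pyrilamine, indomethacin and propranolol 20 min before challenge. Compound given in PEG 400 1 h before challenge.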

Test [5] concerns Mus musculus. The experiment in a line: In vivo inhibitory activity against mouse ear inflammation when administered a compound dose (1 mg/ear). Format: functional. A digest of the protocol:
(§3)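 Compound or ethanol vehicle applied topically to one ear of male DBA/2J mice 60 min before arachidonic acid (2 mg/ear). […] Groups of 5 mice.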

The target in test [6] is T4, Cyclooxygenase (Rattus norvegicus) (UniProt P35355+Q63921). In words: In vitro inhibitory activity against rat polymorphonuclear leukocyte Prostaglandin G/H synthase. Format: protein assay. To be noted: concentration not given here. The procedure, abridged:
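Glycogen-elicited peritoneal PMNs from Sprague-Dawley rats were homogenized at 0 °C in 0.1 M Tris-HCl pH 8.2 with 10 μM NDGA. Compound (DMSO ≤0.1%) was preincubated 5 min at 37 °C, then 8 μM [14C]arachidonic acid with 4 mM glutathione and epinephrine was added for 10 min. TxB2 and PGF2α were measured by TLC and scintillation counting.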

Test [7] concerns the target T5, Arachidonate 12-lipoxygenase (Rattus norvegicus) (UniProt Q02759).
T5 sequence (whole entry): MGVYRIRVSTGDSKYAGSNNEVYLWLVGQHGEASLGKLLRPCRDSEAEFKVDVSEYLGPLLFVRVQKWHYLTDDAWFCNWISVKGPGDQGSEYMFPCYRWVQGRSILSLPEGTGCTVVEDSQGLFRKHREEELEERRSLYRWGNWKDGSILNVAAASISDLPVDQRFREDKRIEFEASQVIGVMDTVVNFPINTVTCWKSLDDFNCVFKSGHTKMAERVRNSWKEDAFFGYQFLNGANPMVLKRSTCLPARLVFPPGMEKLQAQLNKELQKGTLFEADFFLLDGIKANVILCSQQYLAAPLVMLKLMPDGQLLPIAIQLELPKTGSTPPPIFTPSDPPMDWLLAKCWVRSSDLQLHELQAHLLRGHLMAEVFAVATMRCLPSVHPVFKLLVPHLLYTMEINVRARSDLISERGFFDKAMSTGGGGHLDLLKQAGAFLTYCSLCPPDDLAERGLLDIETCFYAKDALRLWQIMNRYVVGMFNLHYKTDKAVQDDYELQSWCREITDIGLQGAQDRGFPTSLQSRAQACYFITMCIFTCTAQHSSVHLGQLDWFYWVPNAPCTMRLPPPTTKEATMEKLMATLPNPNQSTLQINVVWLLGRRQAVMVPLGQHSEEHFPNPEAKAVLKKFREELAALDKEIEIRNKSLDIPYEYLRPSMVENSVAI
In words: In vitro inhibitory activity against rat platelet 12-lipoxygenase at 30 uM. The procedure, abridged: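 Cell-free cytosolic 12-lipoxygenase from Sprague-Dawley rat platelets (0.4 mg/mL), preincubated 5 min at 30 °C with compound in DMSO (≤0.1% final), 25 mM Tris pH 7.4, 1 μM indomethacin, 100 μM glutathione; reaction started with 6 μM [14C]arachidonic acid and quenched with citric acid/NDGA after 3 min. 12-HETE isolated by TLC and counted by scintillation; % inhibition, duplicate.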

Test [8] has as its target T1, Polyunsaturated fatty acid 5-lipoxygenase. The experiment in a line: In vitro inhibitory activity against polymorphonuclear leukocyte 5-lipoxygenase in human cell at 10 uM. The procedure, abridged:
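Human PMNs from venous blood of a healthy volunteer (EDTA) were purified by dextran sedimentation, a Percoll gradient and NH4Cl red-cell lysis (>90% pure). They were held in Ca/Mg PBS with 1 mg/mL glucose and 1 μM indomethacin, then challenged with A23187 (0.8 μM) and [14C]arachidonic acid (4 μM) for 3 min. 5-HETE was measured by TLC and scintillation counting.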

For test [9], the target named is T6, Polyunsaturated fatty acid 5-lipoxygenase (Rattus norvegicus) (UniProt P12527).
T6 sequence (whole entry): T2 sequence (P12527 whole entry)
In words: In vitro inhibitory activity against polymorphonuclear leukocyte 5-lipoxygenase in rat cell at 1 uM. A digest of the protocol:
as §1

The target in test [10] is T4, Cyclooxygenase (Rattus norvegicus). In words: Inhibition of Prostaglandin G/H synthase in rat polymorphonuclear leukocytes. Format: cell-based. Also on record: concentration or dose not given beside the values. The conditions noted are these: concentration not given here. The procedure, abridged: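 Homogenate of glycogen-elicited rat peritoneal PMNs in 0.1 M Tris-HCl pH 8.2 with 10 μM NDGA, preincubated 5 min at 37 °C with compound (≤0.1% DMSO). [14C]arachidonic acid (8 μM) added with 4 mM glutathione and epinephrine; 10 min reaction. TxB2 and PGF2α separated by TLC and counted.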

Another test concerns the target 12-lipoxygenase (Rattus norvegicus, UniProt F1LQ70). In words: In vitro inhibitory activity against rat platelet 12-lipoxygenase.
Test [11] deals with Cavia porcellus. The experiment in a line: In vivo inhibitory activity against guinea pig systemic anaphylaxis when administered a compound dose (200 mg/kg) perorally. The conditions noted are these: po. It counts as functional. The procedure, abridged: as §2
The subject of test [12] is Mus musculus. In words: In vivo inhibition of mouse ear inflammation. Also on record: concentration or dose not given beside the values. It counts as functional. The procedure, abridged:
as §3

T4 sequence (P35355 whole entry, looked up): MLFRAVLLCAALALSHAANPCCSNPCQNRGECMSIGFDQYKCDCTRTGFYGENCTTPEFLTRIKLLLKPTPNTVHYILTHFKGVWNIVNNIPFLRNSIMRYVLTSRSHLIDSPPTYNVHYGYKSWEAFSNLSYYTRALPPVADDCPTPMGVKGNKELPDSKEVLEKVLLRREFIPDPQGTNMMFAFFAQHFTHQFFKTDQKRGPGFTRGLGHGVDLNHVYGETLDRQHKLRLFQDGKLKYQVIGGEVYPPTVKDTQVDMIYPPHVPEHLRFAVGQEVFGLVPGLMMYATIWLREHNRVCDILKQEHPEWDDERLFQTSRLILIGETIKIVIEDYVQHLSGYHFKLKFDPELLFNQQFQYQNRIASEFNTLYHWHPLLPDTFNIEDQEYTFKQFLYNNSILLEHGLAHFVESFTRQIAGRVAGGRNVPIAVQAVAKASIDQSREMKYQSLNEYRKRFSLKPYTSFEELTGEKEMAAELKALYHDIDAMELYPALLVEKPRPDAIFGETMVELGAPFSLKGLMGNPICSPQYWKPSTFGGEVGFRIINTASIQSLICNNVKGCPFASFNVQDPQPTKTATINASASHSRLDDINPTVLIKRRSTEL
T4 sequence (Q63921 whole entry, looked up): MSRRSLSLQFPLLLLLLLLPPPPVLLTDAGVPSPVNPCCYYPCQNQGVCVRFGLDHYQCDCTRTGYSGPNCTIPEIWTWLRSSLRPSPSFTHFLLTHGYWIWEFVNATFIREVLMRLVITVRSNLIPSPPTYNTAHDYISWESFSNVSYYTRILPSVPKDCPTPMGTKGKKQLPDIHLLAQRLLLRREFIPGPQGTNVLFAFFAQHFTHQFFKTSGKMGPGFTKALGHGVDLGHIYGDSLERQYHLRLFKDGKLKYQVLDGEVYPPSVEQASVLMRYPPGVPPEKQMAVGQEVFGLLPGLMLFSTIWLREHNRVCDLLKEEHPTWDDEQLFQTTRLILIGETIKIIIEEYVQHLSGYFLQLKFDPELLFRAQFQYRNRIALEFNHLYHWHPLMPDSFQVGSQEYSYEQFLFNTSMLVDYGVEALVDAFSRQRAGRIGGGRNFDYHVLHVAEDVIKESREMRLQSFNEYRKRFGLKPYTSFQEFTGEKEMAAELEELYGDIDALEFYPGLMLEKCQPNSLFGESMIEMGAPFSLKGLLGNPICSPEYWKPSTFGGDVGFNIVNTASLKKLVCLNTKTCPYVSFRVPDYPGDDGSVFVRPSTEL
Sequence of 12-lipoxygenase (F1LQ70 whole entry, looked up): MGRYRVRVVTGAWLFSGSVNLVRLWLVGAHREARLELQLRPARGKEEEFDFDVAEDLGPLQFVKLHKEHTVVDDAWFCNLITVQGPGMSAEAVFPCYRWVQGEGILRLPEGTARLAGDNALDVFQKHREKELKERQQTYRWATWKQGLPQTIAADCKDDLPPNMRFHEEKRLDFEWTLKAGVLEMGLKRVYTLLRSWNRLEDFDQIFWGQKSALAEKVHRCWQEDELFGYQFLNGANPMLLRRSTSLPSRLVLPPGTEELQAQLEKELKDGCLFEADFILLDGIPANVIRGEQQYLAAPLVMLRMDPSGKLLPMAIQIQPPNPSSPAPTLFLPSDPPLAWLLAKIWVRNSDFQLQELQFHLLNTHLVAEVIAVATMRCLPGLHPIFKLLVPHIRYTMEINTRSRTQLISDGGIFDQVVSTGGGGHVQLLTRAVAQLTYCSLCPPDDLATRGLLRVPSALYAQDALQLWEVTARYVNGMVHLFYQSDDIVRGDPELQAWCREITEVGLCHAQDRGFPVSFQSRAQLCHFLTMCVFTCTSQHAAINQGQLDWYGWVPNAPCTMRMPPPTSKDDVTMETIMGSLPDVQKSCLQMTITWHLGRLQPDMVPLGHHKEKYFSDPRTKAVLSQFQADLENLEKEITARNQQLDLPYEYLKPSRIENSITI

Usually IC50 stands for the concentration needed to halve the response being measured. The Ki is the equilibrium dissociation constant of an inhibitor or competing ligand from its target. For orientation: inhibition in vivo means the percentage by which the read-out fell short of the control. Usually Inhibition stands for the share of the control response that was lost under treatment. The inhibition is the share of the control response that was lost under treatment. In the case of `CN(O)C(=O)Cc1ccc(OCc2ccc3ccccc3n2)cc1`, the IC50 worked out at 1000 nM in [1] and 350 nM in test [2]. In addition, the Ki in test [3] is 1000 nM. In the test with Cavia porcellus [4], testing at 60 mg/kg gave an inhibition in vivo of 94%. In the test with Mus musculus [5], this compound gave an Inhibition of 48%. The inhibition in test [6] is under 10%.

Take `O=C(/C=C/c1ccc(OCc2ccccc2)cc1)N(O)CCc1ccccc1`: the inhibition was 3% in [7], 24% in test [9] and under 10% in [10]. This compound also returned an Inhibition in [8] of under 10%.

On 12-lipoxygenase, `O=C(Cc1ccc(OCc2ccccc2)cc1)N(O)CCc1ccccc1` registered a Ki of 1600 nM. The compound further gave an inhibition in vivo at 200 mg/kg with Cavia porcellus [11] of 17%. In the test with Mus musculus [12], the Inhibition turned out to be 39%. In addition, the inhibition in test [10] is under 10%.
